Source: PubChem BioAssay (several laboratories)
An excerpt weighted towards active compounds, which were near 6.4% of everything screened.
NR3A LBD binder – NR3A (human) ligand-binding domain modulation. NR3A LBD differential scanning fluorimetry, Tm shift; 0% = protein alone, 100% = glycine-bound protein. Tm shift relative to glycine control, % at 25 µM. 340,000 compounds, 2.5% hits. AID 1259313;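 active = melting temperature shift of at least 10% of the positive control shift, at one fixed dose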
EBV gp42 block – inhibitors of Epstein-Barr virus glycoprotein 42. inhibition, % (tested at 21.74 µM). Q1HVG2. Fluorescence polarization binding assay, mP read-out. 220,000 compounds, 0.42% hits; in the data active = inhibition above about 50%
Target sequence (Q1HVG2 whole entry, looked up): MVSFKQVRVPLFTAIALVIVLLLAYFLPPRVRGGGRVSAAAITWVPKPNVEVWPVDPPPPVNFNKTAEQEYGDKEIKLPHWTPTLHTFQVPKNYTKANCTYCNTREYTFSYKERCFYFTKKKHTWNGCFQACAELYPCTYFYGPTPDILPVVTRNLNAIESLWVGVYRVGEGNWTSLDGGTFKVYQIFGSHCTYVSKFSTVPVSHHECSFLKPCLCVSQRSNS
MPTP inh – inhibitors of mitochondrial permeability transition pore | 360,000 compounds, 1.4% hits | AID 602449 | isolated mouse mitochondria, Ca2+ swelling absorbance, 30 min | inhibition, % at 10 µM;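 active = inhibition of 50% or more, scaled per plate between neutral and stimulator controls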;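 note: 0% = DMSO wells given calcium and 100% = 1 mM EGTA wells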
WT yeast gro inh – growth inhibition of WT yeast, mitochondrial fusion screen; mitochondrial fusion phenotypic screen, WT strain; inhibition, % at 10 µM; 190,000 compounds, 2.1% hits; in the data active = inhibition above about 58%; tested in S. cerevisiae
TbMetRS inhib – blocks T. brucei methionyl-tRNA synthetase activity; AID 624268; purified T. brucei MetRS, ATP depletion, Kinase-Glo luminescence; inhibition, % at 11.9 µM; 360,000 compounds, 0.4% hits;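 active = inhibition above a per-plate cutoff of the control wells' mean inhibition plus 3 SD, cut at about 5.5% in these data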;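 note: 0% = DMSO wells median and 100% = median of wells with control inhibitor compound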
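technique = Kinase-Glo luminescence, ATP depletion format | system = purified MetRS (methionyl-tRNA synthetase) enzyme from Trypanosoma brucei | timing = 15 min preincubation, 2 h reaction, all 25 °C | evaluation = percent inhibition versus plate control medians | dosing = single dose, 11.9 µM final nominal, 0.9% final DMSO | also added = substrates ATP, L-methionine and bulk Escherichia coli tRNA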
CHOP inh – blocks CHOP induction under ER stress; CHO-K1 CHOP-promoter luciferase, tunicamycin-induced, 15-18 h; inhibition, % at 10 µM; 220,000 compounds, 3.8% hits; AID 2732;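 active = compounds that reduced the stress-induced luciferase reporter signal by more than about 70% of percent inhibition, limit read from the data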;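 note: 0% = tunicamycin plus vehicle and 100% = wells without tunicamycin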
* = called active by the depositor; . = no result given.

SMILES	NR3A LBD binder	EBV gp42 block	MPTP inh	WT yeast gro inh	TbMetRS inhib	CHOP inh
CC(Nc1ccc(Br)cn1)c1cc(Cl)ccc1O (stereo not given)	0	12	5	73*	1	77*
COc1cc(C(=O)NCc2ccc(-c3nc4ccccc4o3)cc2)cc(OC)c1OC	2	-6	0	33	0	71*
CCC(C)(C(=O)NC1CCCCC1)N(C(=O)C1CCC(=O)N1)c1ccc(C)cc1 (stereo not given)	1	-2	0	9	0	71*
COc1cc(-c2nc(-c3ccc(NC(=O)c4ccc5c(c4)OCO5)cc3)no2)cc(OC)c1OC	-4	0	-1	-34	0	28
Cc1[nH]c2ccccc2c1/C=N/NC(=O)c1cccc(S(=O)(=O)Nc2cccc(C(F)(F)F)c2)c1	28*	-22	-6	-36	-1	-3
Cc1c(C=O)c2ccccn2c1C(=O)c1ccc(F)cc1	0	.	0	.	-1	.
Cc1c(C(=O)NC(C)C)c(-c2ccccc2)nn1-c1ccccc1	0	-9	0	14	-1	13
COc1ccc(NC(=O)c2cc(-c3ccccc3Cl)no2)cc1	4	-1	3	85*	0	6
c1ccc(-c2nnc(-c3ccccn3)c(-c3ccccn3)n2)nc1	-1	-1	2	.	1	2
COc1ccc2oc(=O)c(-c3csc(Nc4cccc(O)c4)n3)cc2c1	27*	-4	6	74*	0	0
Cc1ccc(C(=O)c2ccc(C(F)(F)F)cc2)cc1	.	-21	.	6	.	93*
CCCCn1c(N)c(N(CCOC)C(=O)c2cc(S(=O)(=O)N3CCCCC3)ccc2Cl)c(=O)[nH]c1=O	20*	.	0	.	0	.
CC(=O)Nc1ccc(-c2ccc(NC(C)=O)cc2)cc1	-10	-14	0	-7	-1	-29
O=C(Nc1ccccc1)C1=C[C@@H](c2ccc(C(F)(F)F)cc2)C[C@@H](OCc2ccc(CO)cc2)O1	5	-7	-1	63*	0	-18
O=Nc1c(O)n(Cc2ccc(Cl)cc2Cl)c2ccccc12	-9	2	13	-2	0	87*
CC1CCCN(C(=O)N2c3ccccc3Sc3ccccc32)C1 (stereo not given)	2	-18	-1	69*	-1	1
Cc1nnc(NC(=O)CSc2nnc(CCNC(=O)c3ccccc3F)n2C)s1	1	.	0	.	-1	.
O=C(NCCCN1CCCC1=O)c1cc(COc2ccc(F)cc2F)on1	0	.	1	.	0	.
Nc1ccc(-c2nc(-c3ccccc3)nc3ccccc23)cc1	7	.	4	.	-1	.
CCOc1ccccc1NC(=O)C(OC(=O)c1cc(C)oc1C)c1ccccc1 (stereo not given)	-2	-32	5	5	0	46
COn1c(-c2ccccc2)nc2ncccc21	0	.	0	.	-1	.
CCCCOC(=O)Nc1cccc(C(=O)OCC)c1	-13	-19	-2	73*	-1	3
O=C(CCc1ccccc1)NNC(=O)Nc1ccc(Cl)cc1	-3	.	0	.	1	.
O=C(Nc1ccc2nc(-c3ccc4nc[nH]c4c3)[nH]c2c1)c1cccs1	29*	42	-1	-16	0	14
CCN(Cc1ccccc1)S(=O)(=O)c1ccc(C(=O)Nc2nnc(C)o2)cc1	-1	.	-2	.	0	.
SMILES	NR3A LBD binder	EBV gp42 block	MPTP inh	WT yeast gro inh	TbMetRS inhib	CHOP inh
CCN(Cc1ccncc1)C(=O)c1cc(COc2ccc(F)cc2Cl)on1	-1	.	1	.	0	.
CCc1ccc(NC(=O)COC(=O)/C(=C/c2ccccc2OC)c2ccccc2)cc1	23*	-4	4	33	0	11
COc1cccc(OC)c1C(=O)Nc1cccc(NC(=O)c2cccs2)c1	0	.	-1	.	0	.
COc1ccc(C(=O)C2CCCN(Cc3c(F)ccc(F)c3F)C2)c(OC)c1 (stereo not given)	3	.	0	.	0	.
COc1cc2c(cc1NC(=O)Nc1ccc(C)cc1)oc1ccccc12	29*	4	25	96*	2	59
COc1ccc(C2=NOC(C(=O)NCc3ccco3)C2)cc1 (stereo not given)	11*	-24	-1	1	1	0
O=C(CSc1ncnc2sccc12)Nc1ccccc1F	0	-3	-2	-18	-1	9
